Data on 2 compounds can be found in ChEMBL document CHEMBL1143420, “Distribution of suramin, an antitrypanosomal drug, across the blood-brain and blood-cerebrospinal fluid interfaces in wild-type and P-glycoprotein transporter-deficient mice” (Antimicrob Agents Chemother, 2007).

For one data set, the species on record is Mus musculus. The data set is described as follows: Drug uptake in BALB/c mouse assessed as tritiated drug level at 5 ml/min perfusion after 10 min relative to [14C]sucrose. In kind it is ADME, organism-based. The conditions noted are these: in vivo, other.
The subject of data set [1] is Hypothalamus. Description: Biodistribution in wild type FVB Mdr1a/Mdr1b positive mouse hypothalamus assessed as tritiated drug level at 150 uM perfusion after 30 mins by capillary depletion assay. In kind it is ADME, organism-based. The conditions noted are these: in vivo, other, 0.5 h. The essentials: (§1)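 The method compared multiple-time CNS uptake in Mdr1a/Mdr1b+/+ and –/– FVB male mice (about 25 g; genotype confirmed by PCR). […] Regional dpm/g was expressed relative to plasma (RTissue%). 3-4 mice per point. Genotypes were compared by Student's t test.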

A short description of data set [2]: Biodistribution in wild type FVB Mdr1a/Mdr1b positive mouse pituitary gland assessed as tritiated drug level at 150 uM perfusion after 30 mins by capillary depletion assay. In kind it is ADME, organism-based. The conditions noted are these: in vivo, other, 0.5 h. The method in brief:
as §1

Data set [3] in a line: Biodistribution in FVB Mdr1a/Mdr1b deficient mouse caudate putamen assessed as tritiated drug level at 150 uM perfusion after 30 mins by capillary depletion assay. As to conditions: in vivo, other, 0.5 h. In kind it is ADME, organism-based. The method in brief:
as §1

Data set [4] in a line: Biodistribution in perfused FVB Mdr1a/Mdr1b deficient mouse choroid plexus assessed as tritiated drug level after 30 mins relative to control. In kind it is ADME, organism-based. As to conditions: in vivo, 0.5 h. The essentials: (§2)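 Mice were perfused with artificial plasma for 4 min, then decapitated. The IVth ventricle choroid plexus was excised and preincubated 10 min in artificial CSF at 37°C. […] BALB/c tissue also received 150 µM phenylarsine oxide in 0.05% DMSO, or 0.05% DMSO alone.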

The nature of data set [5]: Biodistribution in wild type FVB Mdr1a/Mdr1b positive mouse pineal gland assessed as tritiated drug level at 150 uM perfusion after 30 mins by capillary depletion assay. The class given is ADME, organism-based. As to conditions: in vivo, other, 0.5 h. The method in brief: as §1
Data set [6] has as its system Thalamus. The data set is described as follows: Biodistribution in FVB Mdr1a/Mdr1b deficient mouse thalamus assessed as tritiated drug level at 150 uM perfusion after 30 mins by capillary depletion assay. In kind it is ADME, organism-based. As to conditions: in vivo, other, 0.5 h. The essentials:
as §1

Data set [7] in a line: Biodistribution in perfused wild type FVB Mdr1a/Mdr1b positive mouse choroid plexus assessed as tritiated drug level after 2.5 mins relative to control. In kind it is ADME, organism-based. As to conditions: in vivo. The essentials:
as §2

A short description of data set [8]: Biodistribution in FVB Mdr1a/Mdr1b deficient mouse frontal cortex assessed as tritiated drug level at 150 uM perfusion after 30 mins by capillary depletion assay. The class given is ADME, organism-based. The conditions noted are these: in vivo, other, 0.5 h. The method in brief: as §1
The nature of data set [9]: Biodistribution in perfused FVB Mdr1a/Mdr1b deficient mouse choroid plexus assessed as tritiated drug level after 2.5 mins relative to control. As to conditions: in vivo. In kind it is ADME, organism-based. The method in brief: as §2
Data set [10] is described as follows: Biodistribution in wild type FVB Mdr1a/Mdr1b positive mouse caudate putamen assessed as tritiated drug level at 150 uM perfusion after 30 mins by capillary depletion assay. The class given is ADME, organism-based. As to conditions: in vivo, other, 0.5 h. The method in brief: as §1
Data set [11] relates to Thalamus. Description: Biodistribution in BALB/c mouse thalamus assessed as tritiated drug level at 150 uM perfusion after 10 mins by capillary depletion assay in presence of phenylarsine ocide. In kind it is ADME, organism-based. As to conditions: in vivo, other. The method in brief: (§3)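 BALB/c mice were perfused in situ via the heart at 5 ml/min. A 10-min preperfusion used either 150 µM phenylarsine oxide in 0.05% DMSO (final) or a 0.05% DMSO control. […] Brain regions were sampled and counted by liquid scintillation. Results are RTissue% as mean ± SEM.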

Data set [12] can be described thus: Biodistribution in perfused wild type FVB Mdr1a/Mdr1b positive mouse choroid plexus assessed as tritiated drug level after 30 mins relative to control. The class given is ADME, organism-based. As to conditions: in vivo, 0.5 h. The method in brief:
as §2

Data set [13] can be described thus: Biodistribution in wild type FVB Mdr1a/Mdr1b positive mouse brain 4th ventricle choroid plexus assessed as tritiated drug level at 150 uM perfusion after 30 mins by capillary depletion assay. The class given is ADME, organism-based. The conditions noted are these: in vivo, other, 0.5 h. The essentials: as §1
Data set [14] is described as follows: Biodistribution in perfused BALB/c mouse choroid plexus assessed as tritiated drug level after 2.5 mins in presence of DMSO relative to control. The class given is ADME, organism-based. As to conditions: in vivo. The essentials:
as §2

Data set [15] deals with Hypothalamus. The data set is described as follows: Biodistribution in FVB Mdr1a/Mdr1b deficient mouse hypothalamus assessed as tritiated drug level at 150 uM perfusion after 30 mins by capillary depletion assay. The class given is ADME, organism-based. As to conditions: in vivo, other, 0.5 h. The essentials: as §1
In the next data set the test system is Cerebellum. The data set is described as follows: Biodistribution in FVB Mdr1a/Mdr1b deficient mouse cerebellum assessed as tritiated drug level at 150 uM perfusion after 30 mins by capillary depletion assay. The class given is ADME, organism-based. As to conditions: in vivo, other, 0.5 h. The method in brief:
as §1

Data set [16] can be described thus: Biodistribution in perfused BALB/c mouse choroid plexus assessed as tritiated drug level after 2.5 mins in presence of phenylarsine oxide relative to control. In kind it is ADME, organism-based. As to conditions: in vivo. The essentials: as §2
Data set [17] can be described thus: Biodistribution in perfused wild type FVB Mdr1a/Mdr1b positive mouse choroid plexus assessed as drug accumulation after 2.5 mins. As to conditions: in vivo. In kind it is ADME, organism-based. The essentials:
as §2

Data set [18] is described as follows: Biodistribution in perfused FVB Mdr1a/Mdr1b deficient mouse choroid plexus assessed as drug accumulation after 30 mins. In kind it is ADME, organism-based. The conditions noted are these: in vivo, 0.5 h. The essentials: as §2
A short description of data set [19]: Protein binding in mouse plasma assessed as tritiated drug level. The class given is ADME, cell-free. As to conditions: read-out: PPB (converted). The method in brief:
(§4)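 [3H]suramin (0.14 µCi) was dissolved in 0.7 ml of warmed artificial plasma, mouse plasma, or reconstituted human plasma. Binding was measured by centrifugal ultrafiltration. Mouse plasma came from heparinized cardiac blood of male FVB mice, spun at 5,400 x g for 10 min. Human plasma was lyophilized citrated plasma. Protein retention by the filter was checked by the Lowry method.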

A short description of data set [20]: Protein binding in artificial plasma assessed as tritiated drug level. In kind it is ADME, cell-free. The conditions noted are these: read-out: PPB (converted). The essentials: as §4
A short description of data set [21]: Protein binding in human plasma assessed as tritiated drug level. In kind it is ADME, cell-free. As to conditions: read-out: PPB (converted). The method in brief:
as §4

The nature of data set [22]: Biodistribution in FVB Mdr1a/Mdr1b deficient mouse pituitary gland assessed as tritiated drug level at 150 uM perfusion after 30 mins by capillary depletion assay. In kind it is ADME, organism-based. As to conditions: in vivo, other, 0.5 h. The method in brief: as §1
Data set [23] in a line: Biodistribution in perfused wild type FVB Mdr1a/Mdr1b positive mouse choroid plexus assessed as drug accumulation after 30 mins. As to conditions: in vivo, 0.5 h. In kind it is ADME, organism-based. The essentials: as §2
Data set [24] in a line: Partition coefficient of the compound. As to conditions: octanol/water.
The nature of data set [25]: Biodistribution in perfused BALB/c mouse choroid plexus assessed as drug accumulation after 2.5 mins in presence of DMSO. In kind it is ADME, organism-based. The conditions noted are these: in vivo. The essentials:
as §2

Data set [26] can be described thus: Biodistribution in wild type FVB Mdr1a/Mdr1b positive mouse choroid plexus assessed as tritiated drug level at 150 uM perfusion after 30 mins by capillary depletion assay. The class given is ADME, organism-based. The conditions noted are these: in vivo, other, 0.5 h. The method in brief: as §1
Data set [27] can be described thus: Biodistribution in BALB/c mouse choroid plexus assessed as tritiated drug level at 150 uM perfusion after 10 mins by capillary depletion assay in presence of DMSO. The class given is ADME, organism-based. The conditions noted are these: in vivo, other. The method in brief:
as §3

Data set [28] in a line: Biodistribution in BALB/c mouse pituitary gland assessed as tritiated drug level at 5 ml/min perfusion after 30 min. The class given is ADME, organism-based. The conditions noted are these: in vivo, other, 0.5 h. The method in brief:
(§5)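 BALB/c mice were anesthetized (medetomidine 2 mg/kg, ketamine 150 mg/kg), heparinized, and perfused via the left ventricle at 5 ml/min with oxygenated artificial plasma (Krebs-Henseleit base, 1 g/liter BSA, 37°C). […] Tissue dpm/g was expressed as % of plasma dpm/ml (RTissue%). 3-4 mice per point.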

Data set [29] can be described thus: Biodistribution in perfused FVB Mdr1a/Mdr1b deficient mouse choroid plexus assessed as drug accumulation after 2.5 mins. The class given is ADME, organism-based. The conditions noted are these: in vivo. The essentials:
as §2

Data set [30] in a line: Biodistribution in FVB Mdr1a/Mdr1b deficient mouse choroid plexus assessed as tritiated drug level at 150 uM perfusion after 30 mins by capillary depletion assay. The class given is ADME, organism-based. The conditions noted are these: in vivo, other, 0.5 h. The method in brief:
as §1

A short description of data set [31]: Biodistribution in BALB/c mouse 4th ventricle choroid plexus assessed as tritiated drug level at 5 ml/min perfusion after 30 min. The class given is ADME, organism-based. The conditions noted are these: in vivo, other, 0.5 h. The method in brief:
as §5

The nature of data set [32]: Biodistribution in perfused BALB/c mouse choroid plexus assessed as drug accumulation after 2.5 mins in presence of phenylarsine oxide. The conditions noted are these: in vivo. The class given is ADME, organism-based. The method in brief: as §2
Data set [33] is described as follows: Biodistribution in FVB Mdr1a/Mdr1b deficient mouse pineal gland assessed as tritiated drug level at 150 uM perfusion after 30 mins by capillary depletion assay. The class given is ADME, organism-based. The conditions noted are these: in vivo, other, 0.5 h. The method in brief:
as §1

Data set [34] in a line: Biodistribution in BALB/c mouse pineal gland assessed as tritiated drug level at 5 ml/min perfusion after 30 min. The class given is ADME, organism-based. As to conditions: in vivo, other, 0.5 h. The essentials:
as §5

Take `OC[C@H]1O[C@@](CO)(O[C@H]2O[C@H](CO)[C@@H](O)[C@H](O)[C@H]2O)[C@@H](O)[C@@H]1O` [SUCROSE]: the Drug uptake in the data set listed under Mus musculus was 1.56%; in the data set with Hypothalamus [1], 2.2%; in data set [2], 80.4%; in data set [3], 2.5%; in data set [4], 2.6%; in [5], 54.4%. Further, the Drug uptake amounted to 3.4% in the data set with Thalamus [6]; 0.9% in data set [7]; 2.5% in data set [8]; 1.8% in data set [9]; 1.1% in data set [10]; 2.1% in [12]. The Drug uptake in [13] is on record as 83.2%; in data set [14] it was 0.7%; with Hypothalamus [15], 5.8%; in the data set on Cerebellum, 2.5%; in data set [16], 1.6%. The Activity with Thalamus [11] is recorded as 2.2%.
Regarding `Cc1ccc(C(=O)Nc2ccc(S(=O)(=O)O)c3cc(S(=O)(=O)O)cc(S(=O)(=O)O)c23)cc1NC(=O)c1cccc(NC(=O)Nc2cccc(C(=O)Nc3cc(C(=O)Nc4ccc(S(=O)(=O)O)c5cc(S(=O)(=O)O)cc(S(=O)(=O)O)c45)ccc3C)c2)c1` [SURAMIN], the Drug uptake was 8.6% in data set [17]; 46% in [2]; 29.3% in data set [4]; 26.6% in [18]; 263% in data set [5]; 9.5% in data set [7]. Further, the Drug uptake amounted to 57% in data set [22]; 25.3% in [23]; 12.5% in data set [9]; 6.7% in [25]; 100% in [26]; 99.4% in data set [27]. Further, the Drug uptake in data set [12] is recorded as 27.2%; in [14], 7.4%; in data set [28] it was 39%; in data set [29], 10.9%; in data set [30], 97%; in [31], 163%. Besides, the Drug uptake is reported as 11.4% in data set [32], 437% in data set [33], 388% in [34] and 13% in [16]. Further, the fraction unbound in data set [19] was 0.03; in data set [20], 0.047; in [21] it was 0.006. Further, the partition coefficient in data set [24] was found to be 0.00023.
